Assay results gathered from unrelated publications.
Compare with care: the assays were run in different laboratories.
Target: Ephrin type-A receptor 5 (EPHA5, Homo sapiens, UniProt P54756)

CC(C)(O)[C@H]1CC[C@H](Nc2ccc3ncc(-c4cccc(C(F)(F)F)c4)n3n2)CC1 — remaining activity (enzyme activity, inhibitor; 1 µM): 101%
CC(C)c1ccc(NC(=O)c2cccs2)c(-c2nc3ccccc3[nH]c2=O)c1 — activity vs control (enzyme activity, inhibitor; 1 µM): 112%
O=C(Nc1cnn(-c2csc(C(=O)NC3COC3)c2)c1)Nc1c(F)cccc1Cl — remaining activity (enzyme activity, inhibitor; 5 µM): 95%
O=c1nc(-c2ccccn2)sc2ccccc12 — remaining binding (cell-free assay, competition with immobilised ligand; 1 µM): 94%
Oc1ccc(-c2nc(-c3ccncc3)c(-c3ccc(F)cc3)[nH]2)cc1 — remaining signal (cell-free assay; 0.5 µM): 90.7%
CC(C)(C)c1nc2c(s1)c1nc(N)ncc1c1ccc(NS(=O)(=O)c3c(F)cccc3F)c(F)c12 — remaining activity (enzyme activity, inhibitor, radiometric; 1 µM): 109%
Cc1ccc(C(=O)NCc2ccsc2)cc1C#Cc1cn(C(C)C)c2ncnc(N)c12 — activity vs control (enzyme activity, inhibitor; 1 µM): 1%
CCN(CC)CCNC(=O)c1c(C)[nH]c(/C=C2\C(=O)Nc3ccc(F)cc32)c1C — inhibition (enzyme activity, inhibitor; 0.3 µM): 7%
Cc1cnc(NC2CCOCC2)nc1-n1cnc(C(=O)NC(CN)c2cc(F)cc(Cl)c2)c1 (stereo not shown) — remaining activity (enzyme activity, inhibitor, radiometric; 1 µM): 92%
CS(=O)(=O)NCC[C@H](NC(=O)c1cncc2c1cnn2-c1ccc(F)cc1)c1ccnc(S(C)(=O)=O)c1 — remaining binding (cell-free assay, competition with immobilised ligand; 1 µM): 100%
COc1cc2c(N3CCN(C(=O)Nc4ccc(OC(C)C)cc4)CC3)ncnc2cc1OCCCN1CCCCC1 — remaining signal (cell-free assay; 0.5 µM): 104%
Cc1ccc(NC(=O)c2ccc(C)c(C(F)(F)F)c2)cc1C#Cc1nn(C2CCC(O)CC2)c2ncnc(N)c12 (stereo not shown) — remaining signal (cell-free assay; 10 µM): -1%
COc1cc2ncnc(Nc3ccc(Oc4ccccc4)c(C)c3C)c2cc1OC — inhibition (enzyme activity, inhibitor; 1 µM): 1%
O=C1NC(=O)c2cc(Nc3ccc(F)cc3)c(Nc3ccc(F)cc3)cc21 — remaining signal (cell-free assay; 0.5 µM): 95.4%
Cc1ccc(Nc2nccc(N(C)c3ccc4c(C)n(C)nc4c3)n2)cc1S(N)(=O)=O — inhibition (enzyme activity, inhibitor; 0.3 µM): 6%
CCOCCn1cc(C(=O)Nc2ccc(-n3nc(-c4cccnc4)cc3C(F)(F)F)cn2)ccc1=O — remaining binding (cell-free assay, competition with immobilised ligand; 1 µM): 100%
O=C(Nc1cnn(-c2csc(C(=O)NC3COC3)c2)c1)Nc1ccccc1Cl — remaining activity (enzyme activity, inhibitor; 5 µM): 96.9%
C[C@@H]1CN(c2cc(-c3nn(C)c4ccc(OC5(C)CC5)cc34)ncn2)C[C@H](C)O1 — remaining binding (cell-free assay, competition with immobilised ligand; 1 µM): 100%
COc1cc(-c2cc(-c3ccc(N4CCNCC4)cc3)cnc2C)cc(OC)c1OC — inhibition (enzyme activity, inhibitor; 1 µM): 4%
Cc1noc([C@H]2C[C@@H](c3ccc(C(F)(F)F)cc3)CN(C(=O)N3CCS(=O)(=O)C3)C2)n1 — remaining binding (cell-free assay, competition with immobilised ligand; 1 µM): 100%
CN1CC(Oc2cnc(C#N)cc2-c2ccn3nc(NC(=O)C4CC4)cc3c2)C1 — inhibition (enzyme activity, inhibitor; 1 µM): 10%
Cc1cc(-n2nc(Cc3cc(F)cc(C(F)(F)F)c3)nc2C)ccc1C(N)=O — remaining binding (cell-free assay, competition with immobilised ligand; 1 µM): 100%
Cc1ccc(C(=O)Nc2ccc(CN3CCN(C)CC3)c(C(F)(F)F)c2)cc1C#Cc1cnc2cccnn12 — remaining signal (cell-free assay; 23.5 nM): 31%
CNC(=O)c1cc(Oc2ccc(NC(=O)Nc3ccc(Cl)c(C(F)(F)F)c3)cc2)ccn1 — inhibition (enzyme activity, inhibitor; 10 µM): 92%
COc1cc(-c2cn(C3CCc4c(F)cccc4N(CC(F)(F)F)C3=O)nn2)ccc1-n1cnc(C)c1 (stereo not shown) — remaining binding (cell-free assay, competition with immobilised ligand; 1 µM): 100%
